Results from ChEMBL document CHEMBL5247575 (J Med Chem, 2018).

Each molecule was assayed on Klebsiella pneumoniae (assay: Synergistic antibacterial activity against Klebsiella pneumoniae 761/1723 producing KPC-3 assessed as meropenem MIC at 8 ug/ml by broth microdilution method). Conditions: dose 8 µg/ml.
Format: functional

Structure (SMILES) | MIC [mg/L]
N#C[C@@H]1CC[C@@H]2CN1C(=O)N2OS(=O)(=O)[O-].[Na+] | ≤ 0.12

What follows are molecules tested on Klebsiella pneumoniae (assay: Synergistic antibacterial activity against Klebsiella pneumoniae 935/1884 producing KPC-3 assessed as meropenem MIC at 8 ug/ml by broth microdilution method). Conditions: dose 8 µg/ml.
Format: functional

Structure (SMILES) | MIC [mg/L]
N#C[C@@H]1CC[C@@H]2CN1C(=O)N2OS(=O)(=O)[O-].[Na+] | ≤ 0.12

The molecules below were run on Escherichia coli (assay: Synergistic antibacterial activity against Escherichia coli DH10B transfected with pBC SK (-) PDC-3 assessed as meropenem MIC at 4 ug/ml by broth microdilution method). Conditions: dose 4 µg/ml.
Format: functional
Outline: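 Broth microdilution per CLSI guidelines, using custom frozen panels. […] Each partner drug was also tested alone. MICs were run in triplicate and the modal value is reported.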

Structure (SMILES) | MIC [mg/L]
N#C[C@@H]1CC[C@@H]2CN1C(=O)N2OS(=O)(=O)[O-].[Na+] | ≤ 0.12

These molecules were tested on Escherichia coli (assay: Synergistic antibacterial activity against Escherichia coli DH10B assessed as meropenem MIC at 8 ug/ml by broth microdilution method). Conditions: dose 8 µg/ml.
Format: functional

Structure (SMILES) | MIC [mg/L]
N#C[C@@H]1CC[C@@H]2CN1C(=O)N2OS(=O)(=O)[O-].[Na+] | ≤ 0.12

These molecules were tested on Acinetobacter baumannii (assay: Synergistic antibacterial activity against Acinetobacter baumannii PR476 producing OXA-24/40 assessed as cefepime MIC at 4 ug/ml by broth microdilution method). Conditions: dose 4 µg/ml.
Format: functional

Structure (SMILES) | MIC [mg/L]
N#C[C@@H]1CC[C@@H]2CN1C(=O)N2OS(=O)(=O)[O-].[Na+] | 2

Each molecule was assayed on Pseudomonas aeruginosa (assay: Synergistic antibacterial activity against Pseudomonas aeruginosa 715 assessed as meropenem MIC at 8 ug/ml by broth microdilution method). Conditions: dose 8 µg/ml.
Format: functional

Structure (SMILES) | MIC [mg/L]
N#C[C@@H]1CC[C@@H]2CN1C(=O)N2OS(=O)(=O)[O-].[Na+] | 16

Each molecule was assayed on Klebsiella pneumoniae (assay: Synergistic antibacterial activity against Klebsiella pneumoniae jefferson 1773 producing OXA-181 assessed as meropenem MIC at 4 ug/ml by broth microdilution method). Conditions: dose 4 µg/ml.
Format: functional

Structure (SMILES) | MIC [mg/L]
N#C[C@@H]1CC[C@@H]2CN1C(=O)N2OS(=O)(=O)[O-].[Na+] | 0.25

These molecules were tested on Escherichia coli (assay: Synergistic antibacterial activity against Escherichia coli DH10B assessed as cefepime MIC at 8 ug/ml by broth microdilution method). Conditions: dose 8 µg/ml.
Format: functional

Structure (SMILES) | MIC [mg/L]
N#C[C@@H]1CC[C@@H]2CN1C(=O)N2OS(=O)(=O)[O-].[Na+] | ≤ 0.12

Each molecule was assayed on Acinetobacter baumannii (assay: Synergistic antibacterial activity against Acinetobacter baumannii PR319 producing OXA-23/24/40 assessed as cefepime MIC at 8 ug/ml by broth microdilution method). Conditions: dose 8 µg/ml.
Format: functional

Structure (SMILES) | MIC [mg/L]
N#C[C@@H]1CC[C@@H]2CN1C(=O)N2OS(=O)(=O)[O-].[Na+] | > 16

These molecules were tested on Klebsiella pneumoniae (assay: Synergistic antibacterial activity against Klebsiella pneumoniae 761/1723 producing KPC-3 assessed as meropenem MIC at 4 ug/ml by broth microdilution method). Conditions: dose 4 µg/ml.
Format: functional

Structure (SMILES) | MIC [mg/L]
N#C[C@@H]1CC[C@@H]2CN1C(=O)N2OS(=O)(=O)[O-].[Na+] | ≤ 0.12

What follows are molecules tested on Klebsiella pneumoniae (assay: Synergistic antibacterial activity against Klebsiella pneumoniae jefferson 1775 producing OXA-48 assessed as cefepime MIC at 4 ug/ml by broth microdilution method). Conditions: dose 4 µg/ml.
Format: functional

Structure (SMILES) | MIC [mg/L]
N#C[C@@H]1CC[C@@H]2CN1C(=O)N2OS(=O)(=O)[O-].[Na+] | ≤ 0.12

The molecules below were run on Acinetobacter baumannii (assay: Synergistic antibacterial activity against Acinetobacter baumannii PR359 producing OXA-23 assessed as cefepime MIC at 4 ug/ml by broth microdilution method). Conditions: dose 4 µg/ml.
Format: functional

Structure (SMILES) | MIC [mg/L]
N#C[C@@H]1CC[C@@H]2CN1C(=O)N2OS(=O)(=O)[O-].[Na+] | 8

What follows are molecules tested on Acinetobacter baumannii (assay: Synergistic antibacterial activity against ADC deleted Acinetobacter baumannii assessed as meropenem MIC at 4 ug/ml by broth microdilution method). Conditions: dose 4 µg/ml.
Format: functional

Structure (SMILES) | MIC [mg/L]
N#C[C@@H]1CC[C@@H]2CN1C(=O)N2OS(=O)(=O)[O-].[Na+] | ≤ 0.12

These molecules were tested on Bacteria (assay: Inhibition of bacteria PDC-3 assessed as second order rate constant K2/K using nitrocefin as substrate). Conditions: not given.

Structure (SMILES) | K
N#C[C@@H]1CC[C@@H]2CN1C(=O)N2OS(=O)(=O)[O-].[Na+] | 2.3 10^4/M/s

What follows are molecules tested on Acinetobacter baumannii (assay: Synergistic antibacterial activity against Acinetobacter baumannii PR476 producing OXA-24/40 assessed as meropenem MIC at 8 ug/ml by broth microdilution method). Conditions: dose 8 µg/ml.
Format: functional

Structure (SMILES) | MIC [mg/L]
N#C[C@@H]1CC[C@@H]2CN1C(=O)N2OS(=O)(=O)[O-].[Na+] | 0.25

What follows are molecules tested on Acinetobacter baumannii (assay: Synergistic antibacterial activity against Acinetobacter baumannii PR420 producing OXA-23/24/40 assessed as cefepime MIC at 8 ug/ml by broth microdilution method). Conditions: dose 8 µg/ml.
Format: functional

Structure (SMILES) | MIC [mg/L]
N#C[C@@H]1CC[C@@H]2CN1C(=O)N2OS(=O)(=O)[O-].[Na+] | > 16

These molecules were tested on Acinetobacter baumannii (assay: Synergistic antibacterial activity against Acinetobacter baumannii PR323 producing OXA-24/40 assessed as cefepime MIC at 4 ug/ml by broth microdilution method). Conditions: dose 4 µg/ml.
Format: functional

Structure (SMILES) | MIC [mg/L]
N#C[C@@H]1CC[C@@H]2CN1C(=O)N2OS(=O)(=O)[O-].[Na+] | > 16

These molecules were tested on Klebsiella pneumoniae (assay: Synergistic antibacterial activity against Klebsiella pneumoniae CAV 1543 producing OXA-48 assessed as cefepime MIC at 4 ug/ml by broth microdilution method). Conditions: dose 4 µg/ml.
Format: functional

Structure (SMILES) | MIC [mg/L]
N#C[C@@H]1CC[C@@H]2CN1C(=O)N2OS(=O)(=O)[O-].[Na+] | 0.25

These molecules were tested on Pseudomonas aeruginosa (assay: Synergistic antibacterial activity against Pseudomonas aeruginosa CL232 assessed as meropenem MIC at 4 ug/ml by broth microdilution method). Conditions: dose 4 µg/ml.
Format: functional

Structure (SMILES) | MIC [mg/L]
N#C[C@@H]1CC[C@@H]2CN1C(=O)N2OS(=O)(=O)[O-].[Na+] | 16

Each molecule was assayed on Acinetobacter baumannii (assay: Synergistic antibacterial activity against ADC deleted Acinetobacter baumannii transfected with pWH1266 OXA-23 assessed as meropenem MIC at 4 ug/ml by broth microdilution method). Conditions: dose 4 µg/ml.
Format: functional

Structure (SMILES) | MIC [mg/L]
N#C[C@@H]1CC[C@@H]2CN1C(=O)N2OS(=O)(=O)[O-].[Na+] | 16
